Results published in PubChem BioAssay AID463172 (The Scripps Research Institute Molecular Screening Center, 2010).

Tested on: HEK293T RORa/G6PC promoter luciferase, 20 h
Assay: G6PC promoter luciferase repression, IC50 – cell-based, luminescence, dose response, counter-screen for RORA inverse agonist project, late-stage follow-up (AID 463172)
Summary of the method: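 Assay system: HEK293T cells with RORa, SRC-2 and G6PC-luciferase reporter. Doses: 10-point dilution series, highest nominal dose 10 µM. Schedule: 20 h compound exposure after 24 h bulk transfection. Measured by: luciferase luminescence from G6PC promoter reporter. Control set: DMSO vehicle-treated cells as normalization reference.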

Compound: O=S(=O)(Nc1ccc(C(O)(C(F)(F)F)C(F)(F)F)cc1)c1cccs1
- IC50: 1.4 µM
